Experimental findings from ChEMBL document CHEMBL3351699, “Diarylthiazole: an antimycobacterial scaffold potentially targeting PrrB-PrrA two-component system” (J Med Chem, 2014) are described below.

Data set [1] deals with Mycobacterium tuberculosis. Briefly: Antimicrobial activity against Mycobacterium tuberculosis H37Rv ATCC 27294 infected in human THP1 cells assessed as reduction in bacterial count at 2 times MIC relative to untreated control. The class given is functional, THP-1.
In data set [2] the test system is Mycobacterium tuberculosis. Kind of data set: Reduction in aminoacyl t-RNA synthetases gene expression in Mycobacterium tuberculosis H37Rv ATCC 27294 at 7.5 ug/mL incubated for 4 hrs by DNA microarray analysis. In kind it is functional, organism-based. In a few lines:
(§1)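 Total RNA was isolated from compound-treated Mtb cultures and hybridised on DNA microarrays, with RNA from an untreated Mtb culture as the control.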

Data set [3] relates to Mycobacterium tuberculosis. Kind of data set: Bactericidal activity against Mycobacterium tuberculosis H37Rv ATCC 27294 after 5 days by microdilution method. The class given is functional. The following applies: H37Rv ATCC 27294, 120 h.
Data set [4] relates to Mycobacterium tuberculosis. Kind of data set: Ratio of MBC for Mycobacterium tuberculosis H37Rv ATCC 27294 to MIC for Mycobacterium tuberculosis H37Rv ATCC 27294. The class given is functional.
Data set [5] has as its system Mycobacterium tuberculosis. Kind of data set: Antimicrobial activity against Mycobacterium tuberculosis H37Rv ATCC 27294 assessed as growth inhibition after 5 days by microdilution method. The following applies: H37Rv ATCC 27294, 120 h. The class given is functional. A general note: Dilution methods test growth across graded concentrations, often in twofold steps.
The test system of data set [6] is Mycobacterium tuberculosis. Briefly: Induction of cytochrome ubiquinol oxidase gene expression in Mycobacterium tuberculosis H37Rv ATCC 27294 at 7.5 ug/mL incubated for 4 hrs by DNA microarray analysis. In kind it is functional, organism-based. In a few lines:
as §1

Data set [7] has as its system Mycobacterium tuberculosis. Briefly: Induction of fumarate reductase gene expression in Mycobacterium tuberculosis H37Rv ATCC 27294 at 7.5 ug/mL incubated for 4 hrs by DNA microarray analysis. In kind it is functional, organism-based. A digest of the protocol: as §1
Data set [8] has as its system Mycobacterium tuberculosis. Briefly: Induction of prrA gene expression in Mycobacterium tuberculosis H37Rv ATCC 27294 at 7.5 ug/mL incubated for 4 hrs by DNA microarray analysis. The class given is functional. A digest of the protocol: (§2)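 Total RNA was isolated from treated Mtb cells and analysed by DNA microarray. RNA from an untreated Mtb culture served as the control, and expression was reported as mean fold change relative to that untreated control.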

For data set [9], the system named is Mycobacterium tuberculosis. Briefly: Induction of fatty acid metabolism related gene expression in Mycobacterium tuberculosis H37Rv ATCC 27294 at 7.5 ug/mL incubated for 4 hrs by DNA microarray analysis. The class given is functional, organism-based. A digest of the protocol: as §1
In data set [10] the test system is Mycobacterium tuberculosis. Kind of data set: Induction of nitrate reductase gene expression in Mycobacterium tuberculosis H37Rv ATCC 27294 at 7.5 ug/mL incubated for 4 hrs by DNA microarray analysis. The class given is functional, organism-based. A digest of the protocol: as §1
Data set [11] concerns Mycobacterium tuberculosis. Briefly: Reduction in protein synthesis related gene expression in Mycobacterium tuberculosis H37Rv ATCC 27294 at 7.5 ug/mL incubated for 4 hrs by DNA microarray analysis. In kind it is functional, organism-based. In a few lines: as §1
Data set [12] relates to Mycobacterium tuberculosis. Briefly: Induction of anaerobic state electron transport chain maintenance related gene expression in Mycobacterium tuberculosis H37Rv ATCC 27294 at 7.5 ug/mL incubated for 4 hrs by DNA microarray analysis. In kind it is functional, organism-based. In a few lines: as §1
Data set [13] has as its target T1, Enoyl-[acyl-carrier-protein] reductase [NADH] (Mycobacterium tuberculosis, UniProt P9WGR1).
T1 sequence (P9WGR1 whole entry): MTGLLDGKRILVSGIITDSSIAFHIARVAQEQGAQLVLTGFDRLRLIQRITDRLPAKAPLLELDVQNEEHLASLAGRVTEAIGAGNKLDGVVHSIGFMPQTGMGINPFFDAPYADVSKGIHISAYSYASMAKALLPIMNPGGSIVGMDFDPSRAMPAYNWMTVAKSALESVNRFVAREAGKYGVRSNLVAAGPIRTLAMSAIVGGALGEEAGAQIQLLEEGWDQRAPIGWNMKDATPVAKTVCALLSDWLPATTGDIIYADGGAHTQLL
Briefly: Inhibition of Mycobacterium tuberculosis InhA using NADH and dodecyl coA substrate by LC-MS/MS method.

Data set [14] concerns Mycobacterium tuberculosis. Kind of data set: Induction of prrB gene expression in Mycobacterium tuberculosis H37Rv ATCC 27294 at 7.5 ug/mL incubated for 4 hrs by DNA microarray analysis. In kind it is functional. In a few lines: as §2
For data set [15], the system named is Mycobacterium tuberculosis. Briefly: Reduction in sigma factors gene expression in Mycobacterium tuberculosis H37Rv ATCC 27294 at 7.5 ug/mL incubated for 4 hrs by DNA microarray analysis. The class given is functional, organism-based. A digest of the protocol: as §1
Data set [16] concerns Mycobacterium tuberculosis. Kind of data set: Reduction in ribosomal protein synthesis related gene expression in Mycobacterium tuberculosis H37Rv ATCC 27294 at 7.5 ug/mL incubated for 4 hrs by DNA microarray analysis. In kind it is functional, organism-based. In a few lines:
as §1

In data set [17] the test system is Mycobacterium tuberculosis. Briefly: Reduction in RNA metabolism related gene expression in Mycobacterium tuberculosis H37Rv ATCC 27294 at 7.5 ug/mL incubated for 4 hrs by DNA microarray analysis. In kind it is functional, organism-based. In a few lines:
as §1

Data set [18] concerns Mycobacterium tuberculosis. Kind of data set: Induction of oxido-reductases gene expression in Mycobacterium tuberculosis H37Rv ATCC 27294 at 7.5 ug/mL incubated for 4 hrs by DNA microarray analysis. In kind it is functional, organism-based. In a few lines: as §1
Data set [19] concerns Mycobacterium tuberculosis. Briefly: Reduction in RNA polymerase subunits gene expression in Mycobacterium tuberculosis H37Rv ATCC 27294 at 7.5 ug/mL incubated for 4 hrs by DNA microarray analysis. The class given is functional, organism-based. A digest of the protocol:
as §1

In data set [20] the test system is Mycobacterium tuberculosis. Briefly: Antimicrobial activity against Mycobacterium tuberculosis H37Rv ATCC 27294 assessed as reduction in bacterial count relative to untreated control. The class given is functional. In a few lines: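 About 10⁶ Mtb cells/mL exposed to compound for 10 days; viable count read as Log₁₀ CFU/mL reduction versus untreated controls.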

Data set [21] can be described thus: Solubility of the compound. In kind it is physicochemical.

≈ marks a conversion by molar mass, not a printed value. Calls of active or inactive are those of the source.

The term MBC denotes the smallest concentration meeting the test's criterion for killing. High values mean weaker bactericidal potency, low ones greater bactericidal potency. As usually defined, the MIC80 is the lowest concentration that inhibits either 80% of growth or 80% of the strains tested, depending on the study. A word on the IC50: it is the concentration that gives 50% inhibition. Higher therefore signals a need for much substance. Broadly, the solubility is the concentration that dissolves in the medium under given conditions. A higher solubility goes with much dissolved substance. Consider `CCCc1cc(-c2nc(-c3ccncc3)cs2)ccn1`, for which the log10CFU/ml was 1.5 in data set [1] and 3 in [20]. Also, the outcome in data set [2], in data set [6], in [7], in [9], in [10] and in [11] was Active. Besides, the outcome in data set [12], in data set [15], in data set [16], in [17], in [18] and in [19] was Active. The compound also had an MBC in [3] of 0.8 µg/mL (≈ 2.84 µM). Moreover, the Ratio in data set [4] was found to be 2. Besides, the MIC80 in data set [5] was found to be 0.4 µg/mL (≈ 1.42 µM). For the same compound, the “fold change (FC)” value in data set [8] and in data set [14] was 0.7 each time. In addition, the IC50 in data set [13] was over 50 µM. The compound further gave a solubility in data set [21] of 91.5 µM (≈ 25.7 µg/mL).
